Assay results published in ChEMBL document CHEMBL1255280, “P-glycoprotein limits oral availability, brain penetration, and toxicity of an anionic drug, the antibiotic salinomycin” (Antimicrob Agents Chemother, 2008).

Columns and labels:
[1] = Plasma clearance in wild-type mouse at 1 mg/kg, iv; format: ADME, organism-based; design: dose 1 mg/kg, route intravenous
[2] = Cmax in wild-type mouse at 10 mg/kg, po; format: ADME, organism-based; design: dose 10 mg/kg, route oral; settings: in vivo
How it was run: (§1)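 Fasted (3 h) FVB WT mice (n = 5) were given 10 mg/kg by gavage (10 ml/kg of 1 mg/ml, an ethanol stock diluted 10-fold in saline). Tail-vein plasma was collected from 0.25 to 6 h and measured by LC-MS/MS. Only the trapezoidal AUC0-6 was calculated. Cmax and Tmax were taken from the observed data.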

[3] = AUC (0 to infinity) in wild-type mouse at 1 mg/kg, iv; format: ADME, organism-based; design: time infinity, dose 1 mg/kg, route intravenous; settings: plasma
How it was run: (§2)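 Male FVB WT or Mdr1a/1b–/– mice (n = 5). Dosing solution was 10 mg/ml in absolute ethanol, diluted 50-fold with saline to 0.2 mg/ml, and given as a single i.v. tail-vein bolus of 1 mg/kg (5 ml/kg). Tail-vein plasma was sampled at 0.125–6 h and analysed by LC-MS/MS. Noncompartmental analysis with trapezoidal AUC0-6 and AUC(0-∞). CL = dose/AUC(0-∞). Wilcoxon rank sum test.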

[4] = AUC (0 to infinity) in wild-type mouse at 1 mg/kg, po; format: ADME, organism-based; design: time infinity, dose 1 mg/kg, route oral; settings: plasma
How it was run: (§3)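 Male FVB WT or Mdr1a/1b–/– mice (n = 5) were fasted 3 h. They received 1 mg/kg by gavage (10 ml/kg of 0.1 mg/ml, made as an ethanol stock diluted 100-fold in saline). Tail-vein plasma was sampled at 0.25, 0.5, 1, 2, 4 and 6 h and analysed by LC-MS/MS. Noncompartmental trapezoidal AUC0-6 and AUC(0-∞). Cmax and Tmax were taken from the observed data.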

Mus musculus [5] = test: Ratio of Tmax in mdr1a/1b double knockout mouse to Tmax in wild-type mouse at 1 mg/kg, po; format: ADME, organism-based; design: dose 1 mg/kg, route oral; settings: in vivo; how it was run: as §3
[6] = Ratio of drug uptake in brain to drug uptake in plasma in mdr1a/1b double knockout mouse at 1 mg/kg, iv after 180 mins by LC-MS/MS analysis; format: ADME, organism-based; design: dose 1 mg/kg, route intravenous
How it was run: (§4)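 WT or Mdr1a/1b–/– mice (n = 4) received a single 1 mg/kg i.v. tail-vein bolus (5 ml/kg; 0.2 mg/ml in ethanol/saline). At 180 min, plasma, brain, liver and small intestinal contents were collected. Salinomycin was quantified by LC-MS/MS. Brain/plasma ratios were calculated. Wilcoxon rank sum test.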

[7] = Drug uptake in mdr1a/1b double knockout mouse small intestinal content at 1 mg/kg, iv after 180 mins by LC-MS/MS analysis; format: ADME, organism-based; design: dose 1 mg/kg, route intravenous; settings: read-out: Drug uptake; how it was run: as §4
Brain = test: Ratio of drug uptake in brain in mdr1a/1b double knockout mouse to drug uptake in brain in wild-type mouse at 1 mg/kg, iv after 180 mins by LC-MS/MS analysis; format: ADME, organism-based; design: dose 1 mg/kg, route intravenous; settings: in vivo, 3 h; how it was run: as §4
Mus musculus [8] = test: Toxicity in mdr1a/1b double knockout mouse assessed as paralyzed fore limb and hind limb at 10 mg/kg, po after 15 to 30 mins; format: organism-based, Hindlimb; design: dose 10 mg/kg, route oral; settings: in vivo
How it was run: (§5)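 Fasted (3 h) WT and Mdr1a/1b–/– mice (n = 5) received 10 mg/kg orally by gavage in ethanol/saline (10 ml/kg). They were observed 15 to 30 min after dosing for signs of poisoning, including limb paralysis and respiratory frequency.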

[9] = AUC (0 to 6 hrs) in wild-type mouse at 10 mg/kg, po; format: ADME, organism-based; design: time < 6 hr, dose 10 mg/kg, route oral; settings: plasma; how it was run: as §1
[10] = Drug uptake in mdr1a/1b double knockout mouse liver at 1 mg/kg, iv after 180 mins by LC-MS/MS analysis; format: ADME, organism-based; design: dose 1 mg/kg, route intravenous; settings: read-out: Drug uptake; how it was run: as §4
Mus musculus [11] = test: Toxicity in wild-type mouse at 10 mg/kg, po after 15 to 30 mins; format: organism-based; design: dose 10 mg/kg, route oral; settings: in vivo; how it was run: as §5
[12] = Tmax in mdr1a/1b double knockout mouse at 1 mg/kg, po; format: ADME, organism-based; design: dose 1 mg/kg, route oral; settings: in vivo; how it was run: as §3
Mus musculus [13] = test: Ratio of Cmax in mdr1a/1b double knockout mouse to Cmax in wild-type mouse at 1 mg/kg, po; format: ADME, organism-based; design: dose 1 mg/kg, route oral; settings: in vivo; how it was run: as §3
[14] = Tmax in wild-type mouse at 10 mg/kg, po; format: ADME, organism-based; design: dose 10 mg/kg, route oral; settings: in vivo; how it was run: as §1
Mus musculus [15] = test: Toxicity in mdr1a/1b double knockout mouse assessed as decrease in respiratory frequency at 10 mg/kg, po after 15 to 30 mins; format: organism-based; design: dose 10 mg/kg, route oral; settings: in vivo; how it was run: as §5
[16] = Plasma clearance in mdr1a/1b double knockout mouse at 1 mg/kg, iv; format: ADME, organism-based; design: dose 1 mg/kg, route intravenous; how it was run: as §2
[17] = Drug uptake in wild-type mouse plasma at 1 mg/kg, iv after 180 mins by LC-MS/MS analysis; format: ADME, organism-based; design: dose 1 mg/kg, route intravenous; settings: read-out: Drug uptake; how it was run: as §4
[18] = Ratio of drug uptake in brain to drug uptake in plasma in wild-type mouse at 1 mg/kg, iv after 180 mins by LC-MS/MS analysis; format: ADME, organism-based; design: dose 1 mg/kg, route intravenous; how it was run: as §4
[19] = Cmax in wild-type mouse at 1 mg/kg, po; format: ADME, organism-based; design: dose 1 mg/kg, route oral; settings: in vivo; how it was run: as §3
Plasma = test: Ratio of drug uptake in plasma in mdr1a/1b double knockout mouse to drug uptake in plasma in wild-type mouse at 1 mg/kg, iv after 180 mins by LC-MS/MS analysis; format: ADME, organism-based; design: dose 1 mg/kg, route intravenous; settings: in vivo, 3 h; how it was run: as §4
[20] = Drug uptake in wild-type mouse brain at 1 mg/kg, iv after 180 mins by LC-MS/MS analysis; format: ADME, organism-based; design: dose 1 mg/kg, route intravenous; settings: read-out: Drug uptake; how it was run: as §4
[21] = AUC (0 to 6 hrs) in wild-type mouse at 1 mg/kg, po; format: ADME, organism-based; design: time < 6 hr, dose 1 mg/kg, route oral; settings: plasma; how it was run: as §3
[22] = Tmax in wild-type mouse at 1 mg/kg, po; format: ADME, organism-based; design: dose 1 mg/kg, route oral; settings: in vivo; how it was run: as §3
[23] = Drug uptake in mdr1a/1b double knockout mouse brain at 1 mg/kg, iv after 180 mins by LC-MS/MS analysis; format: ADME, organism-based; design: dose 1 mg/kg, route intravenous; settings: read-out: Drug uptake; how it was run: as §4
[24] = AUC (0 to infinity) in mdr1a/1b double knockout mouse at 1 mg/kg, po; format: ADME, organism-based; design: dose 1 mg/kg, route oral, time infinity; settings: plasma; how it was run: as §3
[25] = Drug uptake in mdr1a/1b double knockout mouse plasma at 1 mg/kg, iv after 180 mins by LC-MS/MS analysis; format: ADME, organism-based; design: dose 1 mg/kg, route intravenous; settings: read-out: Drug uptake; how it was run: as §4
Mus musculus [26] = test: Ratio of AUC (0 to 6 hrs) in mdr1a/1b double knockout mouse to AUC (0 to 6 hrs) in wild-type mouse at 1 mg/kg, IV; format: ADME, organism-based; design: dose 1 mg/kg, route intravenous; settings: in vivo; how it was run: as §2
[27] = AUC (0 to 6 hrs) in mdr1a/1b double knockout mouse at 1 mg/kg, po; format: ADME, organism-based; design: time < 6 hr, dose 1 mg/kg, route oral; settings: plasma; how it was run: as §3
Mus musculus [28] = test: Ratio of AUC (0 to infinity) in mdr1a/1b double knockout mouse to AUC (0 to infinity) in wild-type mouse at 1 mg/kg, po; format: ADME, organism-based; design: dose 1 mg/kg, route oral; settings: in vivo; how it was run: as §3
[29] = Cmax in mdr1a/1b double knockout mouse at 1 mg/kg, po; format: ADME, organism-based; design: dose 1 mg/kg, route oral; settings: in vivo; how it was run: as §3
Mus musculus [30] = test: Toxicity in mdr1a/1b double knockout mouse at 1 mg/kg, po; format: organism-based; design: dose 1 mg/kg, route oral; settings: in vivo
[31] = AUC (0 to infinity) in mdr1a/1b double knockout mouse at 1 mg/kg, iv; format: ADME, organism-based; design: time infinity, dose 1 mg/kg, route intravenous; settings: plasma; how it was run: as §2
[32] = Drug uptake in wild-type mouse small intestinal content at 1 mg/kg, iv after 180 mins by LC-MS/MS analysis; format: ADME, organism-based; design: dose 1 mg/kg, route intravenous; settings: read-out: Drug uptake; how it was run: as §4
Mus musculus [33] = test: Ratio of plasma clearance in mdr1a/1b double knockout mouse to plasma clearance in wild-type mouse at 1 mg/kg, iv; format: ADME, organism-based; design: dose 1 mg/kg, route intravenous; settings: in vivo; how it was run: as §2
Mus musculus [34] = test: Ratio of AUC (0 to 6 hrs) in mdr1a/1b double knockout mouse to AUC (0 to 6 hrs) in wild-type mouse at 1 mg/kg, po; format: ADME, organism-based; design: dose 1 mg/kg, route oral; settings: in vivo; how it was run: as §3
[35] = AUC (0 to 6 hrs) in mdr1a/1b double knockout mouse at 1 mg/kg, iv; format: ADME, organism-based; design: time < 6 hr, dose 1 mg/kg, route intravenous; settings: plasma; how it was run: as §2
[36] = Ratio of drug uptake in small intestinal content in mdr1a/1b double knockout mouse to drug uptake in small intestinal content in wild-type mouse at 1 mg/kg, iv after 180 mins by LC-MS/MS analysis; format: ADME, organism-based; design: dose 1 mg/kg, route intravenous; settings: in vivo, 3 h; how it was run: as §4
[37] = Drug uptake in wild-type mouse liver at 1 mg/kg, iv after 180 mins by LC-MS/MS analysis; format: ADME, organism-based; design: dose 1 mg/kg, route intravenous; settings: read-out: Drug uptake; how it was run: as §4
Mus musculus [38] = test: Ratio of AUC (0 to infinity) in mdr1a/1b double knockout mouse to AUC (0 to infinity) in wild-type mouse at 1 mg/kg, iv; format: ADME, organism-based; design: dose 1 mg/kg, route intravenous; settings: in vivo; how it was run: as §2
Liver = test: Ratio of drug uptake in liver in mdr1a/1b double knockout mouse to drug uptake in liver in wild-type mouse at 1 mg/kg, iv after 180 mins by LC-MS/MS analysis; format: ADME, organism-based; design: dose 1 mg/kg, route intravenous; settings: in vivo, 3 h; how it was run: as §4
[39] = AUC (0 to 6 hrs) in wild-type mouse at 1 mg/kg, iv; format: ADME, organism-based; design: time < 6 hr, dose 1 mg/kg, route intravenous; settings: plasma; how it was run: as §2

Work on `CC[C@@H](C(=O)[C@@H](C)[C@@H](O)[C@H](C)[C@@H]1O[C@@H]([C@@H](CC)C(=O)O)CC[C@@H]1C)[C@H]1O[C@]2(C=C[C@@H](O)[C@]3(CC[C@@](C)([C@H]4CC[C@](O)(CC)[C@H](C)O4)O3)O2)[C@H](C)C[C@@H]1C` [SALINOMYCIN] yielded a clearance [1] of 13.7 mL/min/kg, a Cmax [2] of 517 ng/mL and an AUC(0-inf) [3] of 1370 ng·h/mL. For the same compound, the AUC(0-inf) [4] was 80.2 ng·h/mL, the Ratio (Mus musculus [5]) was 1 and the Kp at 3 h [6] was 0.2. The concentration at 3 h [7] was 290 ng/g, the Ratio (Brain) was 5.8 and the Activity (Mus musculus [8]) was “Toxic”. The AUC(0-t) at 6 h [9] was 2130 ng·h/mL, the concentration at 3 h [10] was 6500 ng/g and the Activity (Mus musculus [11]) was “Non-toxic”. It also gave a Tmax [12] of 2 h, a Ratio (Mus musculus [13]) of 3.1 and a Tmax [14] of 0.5 h. The Activity (Mus musculus [15]) was “Toxic”, the clearance [16] was 6.17 mL/min/kg and the concentration at 3 h [17] was 72.5 ng/mL. The Kp at 3 h [18] was 0.13, the Cmax [19] was 13.2 ng/mL and the Ratio (Plasma) was 3.7. For the same compound, the concentration at 3 h [20] was 9.2 ng/g, the AUC(0-t) at 6 h [21] was 62.1 ng·h/mL and the Tmax [22] was 2 h. The concentration at 3 h [23] was 53.2 ng/g, the AUC(0-inf) [24] was 251 ng·h/mL and the concentration at 3 h [25] was 270 ng/mL. For the same compound, the “Ratio AUC” value (Mus musculus [26]) was 1.8, the AUC(0-t) at 6 h [27] was 196 ng·h/mL and the “Ratio AUC” value (Mus musculus [28]) was 3.1. The Cmax [29] was 41 ng/mL, the Activity (Mus musculus [30]) was “Non-toxic” and the AUC(0-inf) [31] was 2810 ng·h/mL. For the same compound, the concentration at 3 h [32] was 210 ng/g, the Ratio (Mus musculus [33]) was 0.5 and the “Ratio AUC” value (Mus musculus [34]) was 3.2. It also gave an AUC(0-t) at 6 h [35] of 2370 ng·h/mL, a Ratio [36] of 1.4 and a concentration at 3 h [37] of 7400 ng/g. The “Ratio AUC” value (Mus musculus [38]) was 2, the Ratio (Liver) was 0.9 and the AUC(0-t) at 6 h [39] was 1310 ng·h/mL.
